# Measured values as given in ChEMBL document CHEMBL1158358, “Synthesis, antimicrobial and cytotoxic activities of some 5-arylidene-4-thioxo-thiazolidine-2-ones” (Eur J Med Chem, 2009).
# Assays:
# Format in all cases: functional
# Staphylococcus aureus [1] = experiment: Antimicrobial activity against multidrug-resistant Staphylococcus aureus H.C. 20794 isolate after 20 hrs by twofold serial dilution technique; details: H.C. 20794, 20 h
# Summary of the method: (§1)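 Twofold serial dilution MIC in agar plates against Gram-positive strains and multidrug-resistant clinical isolates. Inoculum applied was 10⁵ CFU/plate. Plates with culture medium plus DMSO served as negative control. MIC was read after incubation at 35 °C for 20 h.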
# Pseudomonas aeruginosa = experiment: Antimicrobial activity against Pseudomonas aeruginosa UFPEDA 39 at 300 ug/disk after 24 hrs by disk diffusion method; details: UFPEDA 39, 24 h, read-out: IZ
# Summary of the method: (§2)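 Preliminary screen by disk diffusion. Paper disks (6 mm) holding 300 µg of compound were placed on agar plates inoculated with a standardized microbial suspension. DMSO-only disks served as negative controls. A mean inhibition zone below 7 mm was scored as no sensitivity. Values are means, n = 3.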
# Staphylococcus aureus [2] = experiment: Antimicrobial activity against Staphylococcus aureus UFPEDA 01 after 20 hrs by twofold serial dilution technique; details: UFPEDA 01, 20 h; summary of the method: as §1
# Staphylococcus [3] = experiment: Antimicrobial activity against coagulase-negative Staphylococcus H.A.M. 278 isolate after 20 hrs by twofold serial dilution technique; details: H.A.M. 278, 20 h
# Summary of the method: (§3)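 MIC was determined by twofold serial dilution. Bacteria were tested in plates at 10⁵ CFU/plate and read after 20 h. C. albicans was tested in tubes at 10³ CFU/tube and read after 48 h. All incubations were at 35 °C. Medium plus DMSO served as the negative control.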
# Staphylococcus aureus [4] = experiment: Antimicrobial activity against multidrug-resistant Staphylococcus aureus H.C. 20905 isolate after 20 hrs by twofold serial dilution technique; details: H.C. 20905, 20 h; summary of the method: as §1
# Staphylococcus aureus [5] = experiment: Antimicrobial activity against multidrug-resistant Staphylococcus aureus H.C. 20489 isolate after 20 hrs by twofold serial dilution technique; details: H.C. 20489, 20 h; summary of the method: as §1
# Enterococcus faecalis [6] = experiment: Antimicrobial activity against Enterococcus faecalis UFPEDA 138 after 20 hrs by twofold serial dilution technique; details: UFPEDA 138, 20 h; summary of the method: as §3
# Enterococcus faecalis [7] = experiment: Antimicrobial activity against multidrug-resistant Enterococcus faecalis H.C. 24708 isolate after 20 hrs by twofold serial dilution technique; details: H.C. 24708, 20 h; summary of the method: as §1
# Bacillus subtilis [8] = experiment: Antimicrobial activity against Bacillus subtilis UFPEDA 16 after 20 hrs by twofold serial dilution technique; details: UFPEDA 16, 20 h; summary of the method: as §3
# Enterococcus faecalis [9] = experiment: Antimicrobial activity against multidrug-resistant Enterococcus faecalis H.C. 21752 isolate after 20 hrs by twofold serial dilution technique; details: H.C. 21752, 20 h; summary of the method: as §1
# NCI-H292 [10] = experiment: Cytotoxicity against human NCI-H292 cells at 10 ug/mL after 72 hrs by MTT assay; details: NCI-H292, 72 h, read-out: GI
# Summary of the method: (§4)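 MTT antiproliferative assay. Cells were diluted to 10⁵ cells/mL in 96-well plates and preincubated for 24 h at 37 °C in humid 5% CO₂. Compounds or vincristine (reference) were then added. Formazan was dissolved and OD read at 540 nm, compared with medium-only control cells. Run in triplicate.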
# [11] = test system: Mycolicibacterium smegmatis; experiment: Antimicrobial activity against Mycobacterium smegmatis UFPEDA 71 after 20 hrs by twofold serial dilution technique; details: UFPEDA 71, 20 h; summary of the method: as §3
# [12] = test system: Mycolicibacterium smegmatis; experiment: Antimicrobial activity against Mycobacterium smegmatis UFPEDA 71 at 300 ug/disk after 24 hrs by disk diffusion method; details: UFPEDA 71, 24 h, read-out: IZ; summary of the method: as §2
# Staphylococcus aureus [13] = experiment: Antimicrobial activity against multidrug-resistant Staphylococcus aureus H.C. 20981 isolate after 20 hrs by twofold serial dilution technique; details: H.C. 20981, 20 h; summary of the method: as §1
# Micrococcus luteus [14] = experiment: Antimicrobial activity against Micrococcus luteus UFPEDA 06 after 20 hrs by twofold serial dilution technique; details: UFPEDA 06, 20 h; summary of the method: as §3
# Staphylococcus aureus [15] = experiment: Antimicrobial activity against multidrug-resistant Staphylococcus aureus H.C. 21141 isolate after 20 hrs by twofold serial dilution technique; details: H.C. 21141, 20 h; summary of the method: as §1
# Staphylococcus [16] = experiment: Antimicrobial activity against coagulase-negative Staphylococcus H.A.M. 338 isolate after 20 hrs by twofold serial dilution technique; details: H.A.M. 338, 20 h; summary of the method: as §3
# Enterococcus faecalis [17] = experiment: Antimicrobial activity against Enterococcus faecalis UFPEDA 138 at 300 ug/disk after 24 hrs by disk diffusion method; details: UFPEDA 138, 24 h, read-out: IZ; summary of the method: as §2
# Candida albicans [18] = experiment: Antimicrobial activity against Candida albicans UFPEDA 1007 after 48 hrs by twofold serial dilution technique; details: UFPEDA 1007, 48 h; summary of the method: as §3
# HEp-2 [19] = experiment: Cytotoxicity against human Hep2 cells at 10 ug/mL after 72 hrs by MTT assay; details: HEp-2, 72 h, read-out: GI; summary of the method: as §4
# Micrococcus luteus [20] = experiment: Antimicrobial activity against Micrococcus luteus UFPEDA 06 at 300 ug/disk after 24 hrs by disk diffusion method; details: UFPEDA 06, 24 h, read-out: IZ; summary of the method: as §2
# NCI-H292 [21] = experiment: Cytotoxicity against human NCI-H292 cells at 2.5 ug/mL after 72 hrs by MTT assay; details: NCI-H292, 72 h, read-out: GI; summary of the method: as §4
# HEp-2 [22] = experiment: Cytotoxicity against human Hep2 cells at 1.25 ug/mL after 72 hrs by MTT assay; details: HEp-2, 72 h, read-out: GI; summary of the method: as §4
# HEp-2 [23] = experiment: Cytotoxicity against human Hep2 cells at 2.5 ug/mL after 72 hrs by MTT assay; details: HEp-2, 72 h, read-out: GI; summary of the method: as §4
# Staphylococcus aureus [24] = experiment: Antimicrobial activity against Staphylococcus aureus UFPEDA 01 at 300 ug/disk after 24 hrs by disk diffusion method; details: UFPEDA 01, 24 h, read-out: IZ; summary of the method: as §2
# NCI-H292 [25] = experiment: Cytotoxicity against human NCI-H292 cells at 5 ug/mL after 72 hrs by MTT assay; details: NCI-H292, 72 h, read-out: GI; summary of the method: as §4
# HEp-2 [26] = experiment: Cytotoxicity against human Hep2 cells at 5 ug/mL after 72 hrs by MTT assay; details: HEp-2, 72 h, read-out: GI; summary of the method: as §4
# Candida albicans [27] = experiment: Antimicrobial activity against Candida albicans UFPEDA 1007 at 300 ug/disk after 48 hrs by disk diffusion method; details: UFPEDA 1007, 48 h, read-out: IZ; summary of the method: as §2
# Staphylococcus aureus [28] = experiment: Antimicrobial activity against multidrug-resistant Staphylococcus aureus H.C. 21036 isolate after 20 hrs by twofold serial dilution technique; details: H.C. 21036, 20 h; summary of the method: as §1
# Bacillus subtilis [29] = experiment: Antimicrobial activity against Bacillus subtilis UFPEDA 16 at 300 ug/disk after 24 hrs by disk diffusion method; details: UFPEDA 16, 24 h, read-out: IZ; summary of the method: as §2
# Serratia marcescens = experiment: Antimicrobial activity against Serratia marcescens UFPEDA 398 at 300 ug/disk after 24 hrs by disk diffusion method; details: UFPEDA 398, 24 h, read-out: IZ; summary of the method: as §2
# Enterococcus faecalis [30] = experiment: Antimicrobial activity against multidrug-resistant Enterococcus faecalis H.C. 24962 isolate after 20 hrs by twofold serial dilution technique; details: H.C. 24962, 20 h; summary of the method: as §1
# Escherichia coli = experiment: Antimicrobial activity against Escherichia coli UFPEDA 224 at 300 ug/disk after 24 hrs by disk diffusion method; details: UFPEDA 224, 24 h, read-out: IZ; summary of the method: as §2
# NCI-H292 [31] = experiment: Cytotoxicity against human NCI-H292 cells at 1.25 ug/mL after 72 hrs by MTT assay; details: NCI-H292, 72 h, read-out: GI; summary of the method: as §4
# Enterococcus faecalis [32] = experiment: Antimicrobial activity against multidrug-resistant Enterococcus faecalis H.C. 21944 isolate after 20 hrs by twofold serial dilution technique; details: H.C. 21944, 20 h; summary of the method: as §1
smiles,measurement,setting,value
O=C1NC(=S)/C(=C/c2ccc(F)cc2)S1,MIC,Staphylococcus aureus [1],2 µg/mL
same,zone of inhibition at 300 µg/disc,Pseudomonas aeruginosa,< 7 mm
same,MIC,Staphylococcus aureus [2],4 µg/mL
same,MIC,Staphylococcus [3],32 µg/mL
same,MIC,Staphylococcus aureus [4],2 µg/mL
same,MIC,Staphylococcus aureus [5],2 µg/mL
same,MIC,Enterococcus faecalis [6],32 µg/mL
same,MIC,Enterococcus faecalis [7],16 µg/mL
same,MIC,Bacillus subtilis [8],16 µg/mL
same,MIC,Enterococcus faecalis [9],32 µg/mL
same,inhibition of growth at 10 µg/mL,NCI-H292 [10],38%
same,MIC,[11],16 µg/mL
same,zone of inhibition at 300 µg/disc,[12],25 mm
same,MIC,Staphylococcus aureus [13],4 µg/mL
same,MIC,Micrococcus luteus [14],16 µg/mL
same,MIC,Staphylococcus aureus [15],32 µg/mL
same,MIC,Staphylococcus [16],32 µg/mL
same,zone of inhibition at 300 µg/disc,Enterococcus faecalis [17],24 mm
same,MIC,Candida albicans [18],32 µg/mL
same,inhibition of growth at 10 µg/mL,HEp-2 [19],30.1%
same,zone of inhibition at 300 µg/disc,Micrococcus luteus [20],29 mm
same,inhibition of growth at 2.5 µg/mL,NCI-H292 [21],17.5%
same,inhibition of growth at 1.25 µg/mL,HEp-2 [22],-10.8%
same,inhibition of growth at 2.5 µg/mL,HEp-2 [23],-4.51%
same,zone of inhibition at 300 µg/disc,Staphylococcus aureus [24],29 mm
same,inhibition of growth at 5 µg/mL,NCI-H292 [25],31.6%
same,inhibition of growth at 5 µg/mL,HEp-2 [26],20.6%
same,zone of inhibition at 300 µg/disc,Candida albicans [27],17 mm
same,MIC,Staphylococcus aureus [28],2 µg/mL
same,zone of inhibition at 300 µg/disc,Bacillus subtilis [29],26 mm
same,zone of inhibition at 300 µg/disc,Serratia marcescens,< 7 mm
same,MIC,Enterococcus faecalis [30],16 µg/mL
same,zone of inhibition at 300 µg/disc,Escherichia coli,< 7 mm
same,inhibition of growth at 1.25 µg/mL,NCI-H292 [31],7.32%
same,MIC,Enterococcus faecalis [32],32 µg/mL
